Blank lines part the entries; values can stand above or below the molecule they belong to.
Experiments:
Canis familiaris [1] = species: Canis familiaris; assay: (§1) Concentration that causes 20% increase in functional refractory period (FRP) was determined on isolated canine ventricular muscle fibers; details: Canis lupus familiaris; Muscle tissue
Outline: (§2)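 Canine right ventricular papillary muscle strips superfused with O2/CO2-gassed saline at 36 ± 0.5 °C. Bipolar electrogram recording. Stimulated at 4× diastolic threshold (2 ms pulses), equilibrated 60 min. FRP measured at 1000 ms cycle length by S2 after every tenth S1 at shortening intervals. Cumulative concentrations; one compound per strip, with vehicle controls. Readout is concentration giving a 20% FRP change, or maximal change; log mean with 90% CI when n > 2.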

Canis familiaris [2] = assay: In vivo antiarrhythmic efficacy in a programmed electrical stimulation (PES) model of mongrel dogs expressed as percent change in heart rate at iv dose range of 0.1-10 mg/kg.; type: functional, Canis lupus familiaris
Outline: (§3)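 Mongrel dogs (8–17 kg) with two-stage LAD occlusion 24 h earlier, anesthetized with thiopental 15 mg/kg and ventilated; open chest. PES induces SVT/VF; two control arrhythmias 30 min apart. Compound given as 10-min iv infusion, PES repeated 20 min later, dose escalated while still inducible; noninducibility counts as effective. HR and BP reported as % change at effective dose, mean ± SEM.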

Canis familiaris [3] = assay: In vivo intraduodenal activity in mongrel dogs was assessed by % change in heart rate (10 mg/kg administered intradermally); type: functional, Canis lupus familiaris; details: in the assay text read “intraduodenally” for “intradermally”
Outline: (§4)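 Healthy dogs (8–20 kg) of either sex, pentobarbital 30 mg/kg iv, ventilated, temperature held at 36 ± 0.5 °C. Compound given intraduodenally as suspension in 0.5% tragacanth. HR, BP and FRP measured at 45 min postdose; second dose if FRP/conduction change below 12%. Active dose means FRP change ≥ 12%; HR and BP given as % change, mean ± SEM.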

Canis familiaris [4] = species: Canis familiaris; assay: Concentration that causes 20% increase in ADP95 (action potential duration at 95% repolarization) was determined on isolated canine cardiac Purkinje fibers at a dose range of 0.01-10 uM; type: functional, Canis lupus familiaris, Purkinje fiber
Outline: (§5)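 Canine cardiac Purkinje fibres in gassed physiological saline (95% O2–5% CO2, pH 7.35–7.40) at 36 ± 0.5 °C. Paced at 1.0 Hz with 2 ms pulses at twice diastolic threshold. Intracellular microelectrode recording after up to 1 h of stabilisation; 30 min exposure per concentration; one compound per fibre, with vehicle controls. Readout is concentration giving a 20% change in APD95, or maximal APD95 change; log mean with 90% CI when n > 2.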

Canis familiaris [5] = assay: In vivo antiarrhythmic efficacy in a programmed electrical stimulation (PES) model of mongrel dogs expressed as minimum effect dose (iv) at iv dose range of 0.1-10 mg/kg.; type: functional, Canis lupus familiaris, Heart; outline: as §3
Canis familiaris [6] = assay: In vivo antiarrhythmic efficacy in a programmed electrical stimulation (PES) model of mongrel dogs expressed as percent change in blood pressure at iv dose range of 0.1-10 mg/kg.; type: functional, Canis lupus familiaris; outline: as §3
Canis familiaris [7] = assay: In vivo intraduodenal activity in mongrel dogs was assessed by % change in blood pressure (10 mg/kg administered intradermally); type: functional, Canis lupus familiaris, Artery; details: in the assay text read “intraduodenally” for “intradermally”; outline: as §4
Canis familiaris [8] = species: Canis familiaris; assay: Maximum observed change in ADP95 from control value was determined in isolated canine cardiac uM; type: functional, Canis lupus familiaris; outline: as §5
Canis familiaris [9] = species: Canis familiaris; assay: Maximum observed change in FRP from control was determined in isolated canine ventricular muscle fibers at a concentration of 100 uM; type: functional, Canis lupus familiaris, Muscle tissue; outline: as §2
Canis familiaris [10] = assay: In vivo antiarrhythmic efficacy in a programmed electrical stimulation (PES) model of mongrel dogs reported as number of animals effective at dose range of 0.1-10 mg/kg.; type: functional, Canis lupus familiaris, Heart; outline: as §3
Canis familiaris [11] = species: Canis familiaris; assay: Concentration that causes 20% increase in ADP95 (action potential duration at 95% repolarization) was determined on isolated canine cardiac Purkinje fibers;range is 11.2-18.6; type: functional, Canis lupus familiaris, Purkinje fiber; outline: as §5
Canis familiaris [12] = species: Canis familiaris; assay: Concentration that causes 20% increase in functional refractory period (FRP) was determined on isolated canine ventricular muscle fibers;range is 3.7-162; parameters: species or system Canis lupus familiaris, Muscle tissue; outline: as §2
Canis familiaris [13] = assay: In vivo antiarrhythmic efficacy in a PES model of mongrel dog expressed as percent change in heart rate at iv dose range of 0.1-30 mg/kg.; type: functional, Canis lupus familiaris; outline: as §3
Canis familiaris [14] = assay: In vivo intraduodenal activity in mongrel dogs was assessed by percent change in blood pressure at active dose of 10 mg/kg, administered intradermally; type: functional, Canis lupus familiaris, Artery; details: in the assay text read “intraduodenally” for “intradermally”; outline: as §4
Canis familiaris [15] = assay: In vivo intraduodenal activity in mongrel dogs was assessed by percent change in heart rate at active dose of 10 mg/kg, administered intradermally; type: functional, Canis lupus familiaris; details: in the assay text read “intraduodenally” for “intradermally”; outline: as §4
Canis familiaris [16] = assay: In vivo antiarrhythmic efficacy in a PES model of mongrel dog expressed as percent change in blood pressure at iv dose range of 0.1-30 mg/kg.; type: functional, Canis lupus familiaris; outline: as §3
Canis familiaris [17] = assay: In vivo antiarrhythmic efficacy in a programmed electrical stimulation (PES) model of mongrel dogs reported as number of animals effective at dose range of 0.1-30 mg/kg.; type: functional, Canis lupus familiaris, Heart; outline: as §3
Canis familiaris [18] = assay: In vivo antiarrhythmic efficacy in a programmed electrical stimulation (PES) model of mongrel dogs expressed as minimum effect dose (iv) at iv dose range of 0.1-30 mg/kg.; type: functional, Canis lupus familiaris, Heart; outline: as §3
Canis familiaris [19] = species: Canis familiaris; assay: Concentration that causes 20% increase in ADP95 (action potential duration at 95% repolarization) was determined on isolated canine cardiac Purkinje fibers (0.01-10 uM concentration range); type: functional, Canis lupus familiaris, Purkinje fiber; outline: as §5
Canis familiaris [20] = species: Canis familiaris; assay: Concentration that causes 20% increase in functional refractory period (FRP) was determined on isolated canine ventricular muscle fibers; NR = never reached; details: Canis lupus familiaris; Muscle tissue; outline: as §2
Canis familiaris [21] = assay: In vivo intraduodenal activity in mongrel dogs was assessed by percent change in heart rate at active dose of 30 mg/kg, administered intradermally; type: functional, Canis lupus familiaris; details: in the assay text read “intraduodenally” for “intradermally”; outline: as §4
Canis familiaris [22] = assay: In vivo intraduodenal activity in mongrel dogs was assessed by percent change in blood pressure at active dose of 30 mg/kg, administered intradermally; type: functional, Canis lupus familiaris, Artery; details: in the assay text read “intraduodenally” for “intradermally”; outline: as §4
Canis familiaris [23] = assay: In vivo antiarrhythmic efficacy in a programmed electrical stimulation (PES) model of mongrel dogs reported as number of animals effective at dose range of 0.3-30 mg/kg.; type: functional, Canis lupus familiaris, Heart; outline: as §3
Canis familiaris [24] = species: Canis familiaris; assay: as §1; parameters: species or system Canis lupus familiaris, Muscle tissue; outline: as §2
Canis familiaris [25] = species: Canis familiaris; assay: (§6) Concentration that causes 20% increase in ADP95 (action potential duration at 95% repolarization) was determined on isolated canine cardiac Purkinje fibers; type: functional; details: Canis lupus familiaris; Purkinje fiber; outline: as §5
Canis familiaris [26] = assay: In vivo antiarrhythmic efficacy in a programmed electrical stimulation (PES) model of mongrel dogs expressed as percent change in heart rate at iv dose range of 0.3-10 mg/kg.; type: functional, Canis lupus familiaris; outline: as §3
Canis familiaris [27] = assay: In vivo antiarrhythmic efficacy in a programmed electrical stimulation (PES) model of mongrel dogs expressed as minimum effect dose (iv) at iv dose range of 0.3-10 mg/kg.; type: functional, Canis lupus familiaris, Heart; outline: as §3
Canis familiaris [28] = assay: In vivo antiarrhythmic efficacy in a programmed electrical stimulation (PES) model of mongrel dogs expressed as percent change in blood pressure at iv dose range of 0.3-10 mg/kg.; type: functional, Canis lupus familiaris; outline: as §3
Canis familiaris [29] = species: Canis familiaris; assay: as §6; type: functional, Canis lupus familiaris, Purkinje fiber; outline: as §5
Canis familiaris [30] = assay: In vivo antiarrhythmic efficacy in a programmed electrical stimulation (PES) model of mongrel dogs reported as number of animals effective at dose range of 0.3-10 mg/kg.; type: functional, Canis lupus familiaris, Heart; outline: as §3
[31] = molecular target: Adrenergic receptor beta (Canis familiaris); assay: Concentration effective against displacing [3H]dihydroalprenolol from beta adrenergic receptor from canine ventricular tissue
Canis familiaris [32] = species: Canis familiaris; assay: Maximum observed change in FRP from control was determined in isolated canine ventricular muscle fibers at a concentration of 10 uM; type: functional, Canis lupus familiaris, Muscle tissue; outline: as §2
Canis familiaris [33] = species: Canis familiaris; assay: Maximum observed change in FRP from control was determined on isolated canine ventricular muscle fibers at a concentration of 100 uM; type: functional, Canis lupus familiaris, Muscle tissue; outline: as §2
Canis familiaris [34] = species: Canis familiaris; assay: Concentration that causes 20% increase in ADP95 (action potential duration at 95% repolarization) was determined on isolated canine cardiac Purkinje fibers at a concentration range 0.01-10 uM; type: functional, Canis lupus familiaris, Purkinje fiber; outline: as §5
Canis familiaris [35] = assay: In vivo antiarrhythmic efficacy in PES model of mongrel dogs expressed as percent change in blood pressure at iv dose range of 0.1-10 mg/kg.; type: functional, Canis lupus familiaris; details: in the assay text read “1.0-10 mg/kg” for “0.1-10 mg/kg”; outline: as §3

SMILES: CCCCCCC[N+](CC)(CC)CCCCc1ccc(Cl)cc1.O=P([O-])(O)O [CLOFILIUM PHOSPHATE]
- Activity (Canis familiaris [1]): Not recorded
- Heart rate (Canis familiaris [2]): -12%
- Heart rate (Canis familiaris [3]): -18%
- Activity (Canis familiaris [4]): 0.26 µM
- Min effective dose (Canis familiaris [5]): 0.63
- Blood pressure (Canis familiaris [6]): 2%
- Blood pressure (Canis familiaris [7]): -4%
- Max delta APD95 (Canis familiaris [8]): 39%
- Max delta FRP (Canis familiaris [9]): 7%
- No. effective (Canis familiaris [10]): 7

SMILES: CC(C)NCC(O)c1ccc(NS(C)(=O)=O)cc1.Cl (stereo not given) [SOTALOL HYDROCHLORIDE]
- Activity (Canis familiaris [11]): 14.4 µM
- Activity (Canis familiaris [12]): 24.7 µM
- Change (Canis familiaris [13]): -23%
- Change (Canis familiaris [14]): 8%
- Change (Canis familiaris [15]): -11%
- Max delta APD95 (Canis familiaris [8]): 48%
- Max delta FRP (Canis familiaris [9]): 23%
- Change (Canis familiaris [16]): -23%
- No. of animals (Canis familiaris [17]): 3
- Mean effective dose (Canis familiaris [18]): 1.4

SMILES: C[n+]1ccn(CC(=O)c2ccc(NS(C)(=O)=O)cc2)c1.[Cl-]
- Activity (Canis familiaris [19]): 2.3 µM
- Activity (Canis familiaris [20]): Not recorded
- Heart rate (Canis familiaris [21]): -19%
- Blood pressure (Canis familiaris [22]): 3%
- Max delta APD95 (Canis familiaris [8]): 38%
- Max delta FRP (Canis familiaris [9]): 15%
- No. effective (Canis familiaris [23]): 0

SMILES: Cc1c(C)[n+](C)c(C)n1CC(O)c1ccc(NS(C)(=O)=O)cc1.[Cl-] (stereo not given)
- Activity (Canis familiaris [24]): 2.5 µM
- Heart rate (Canis familiaris [3]): -12%
- Activity (Canis familiaris [25]): Not recorded
- Blood pressure (Canis familiaris [7]): 19%
- Max delta APD95 (Canis familiaris [8]): 13%
- Max delta FRP (Canis familiaris [9]): 29%

- IC50 [31]: 2350 µM
SMILES: C[n+]1ccn(CC(O)c2ccc(NS(C)(=O)=O)cc2)c1.[Cl-] (stereo not given)
- Activity (Canis familiaris [24]): 5.9 µM
- Heart rate (Canis familiaris [26]): -23%
- Heart rate (Canis familiaris [3]): -10%
- Min effective dose (Canis familiaris [27]): 6.5
- Blood pressure (Canis familiaris [28]): 0%
- Blood pressure (Canis familiaris [7]): 5%
- Activity (Canis familiaris [29]): 1.6 µM
- Max delta APD95 (Canis familiaris [8]): 50%
- Max delta FRP (Canis familiaris [9]): 31%
- No. effective (Canis familiaris [30]): 2

SMILES: Cc1n(CC(O)c2ccc(NS(C)(=O)=O)cc2)cc[n+]1C.[Cl-] (stereo not given)
- Activity (Canis familiaris [24]): 0.2 µM
- Heart rate (Canis familiaris [3]): -20%
- Blood pressure (Canis familiaris [7]): 3%
- Activity (Canis familiaris [29]): 0.8 µM
- Max delta APD95 (Canis familiaris [8]): 51%
- Max delta FRP (Canis familiaris [32]): 44%
- Max delta FRP (Canis familiaris [33]): 56%
- No. effective (Canis familiaris [23]): 0

SMILES: CCCCCCC[n+]1ccn(CC(=O)c2ccc(NS(C)(=O)=O)cc2)c1.[Br-]
- Activity (Canis familiaris [1]): Not recorded
- Activity (Canis familiaris [34]): 9 µM
- Max delta APD95 (Canis familiaris [8]): 21%
- Max delta FRP (Canis familiaris [9]): 14%

SMILES: C[n+]1ccn(CCc2ccc(NS(C)(=O)=O)cc2)c1.[I-]
- Activity (Canis familiaris [24]): 10 µM
- Heart rate (Canis familiaris [21]): -13%
- Min effective dose (Canis familiaris [5]): 6.5
- Blood pressure (Canis familiaris [22]): 3%
- Activity (Canis familiaris [29]): 2.6 µM
- Max delta APD95 (Canis familiaris [8]): 45%
- Max delta FRP (Canis familiaris [9]): 24%
- No. effective (Canis familiaris [10]): 2
- Blood pressure (Canis familiaris [35]): 13%

— ChEMBL document CHEMBL1123879, “Synthesis and antiarrhythmic activity of novel 3-alkyl-1-[omega-[4-[(alkylsulfonyl)amino]phenyl]-omega- hydroxyalkyl]-1H-imidazolium salts and related compounds” (J Med Chem, 1987)
